The record followed here is the array DNA melting data of Ke et al. (doi:10.1101/2024.01.08.574731).

A short description of data set [1]: melting temperature; fluorescence melt of hairpins on a sequencing array, two-state fit, raised by 9.35 °C to match UV melts. Conditions: sodium 0.088 M. The gist of the method: (§1)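 Melting temperature and folding enthalpy were obtained by bootstrapped two-state fitting. Fits used Cy3 fluorescence of library hairpins with annealed Cy3 and quencher oligos on a sequenced MiSeq flow cell, imaged in 50 mM Na-HEPES pH 8.0, 25 mM NaCl in 2.5 °C steps up to 60 °C and normalised to pre-quench Cy3 and control constructs. Four replicates were combined by inverse-variance weighting, and fitted temperatures were raised by 9.35 °C to match UV melts.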

Data set [2] in a line: folding enthalpy; higher = less favourable; fluorescence melt of hairpins on a sequencing array, two-state fit. Conditions: sodium 0.088 M. The gist of the method:
as §1

With GATCAGTCAACTGATC ((((((....)))))), the Tm in data set [1] turned out to be 50.9 °C. The folding enthalpy in data set [2] was -37.6 kcal/mol.

For GCAGGGCGAAAGCTCAGC ((.(.((....)).).)), the Tm in data set [1] was found to be 48.3 °C. Further, the folding enthalpy in data set [2] was -18.4 kcal/mol.

Take GCGACCCCGAAAGGGCGC (((..(((....)))))): in data set [1], the Tm came out at 67.7 °C. Moreover, in data set [2], the folding enthalpy is -29.1 kcal/mol.

For GAAGCCGGAAACAGCTTC (((((.(....).))))), in data set [1], the Tm is 42.8 °C. In data set [2], the folding enthalpy is -29.2 kcal/mol.

As for GCGAAACCGAAAGGTCGC (((..(((....)))))), the Tm in data set [1] was found to be 54.4 °C. Further, the folding enthalpy in data set [2] is -29.9 kcal/mol.

For GCGTTAGACGC ((((...)))), the Tm in data set [1] was found to be 51.3 °C. Further, in data set [2], the folding enthalpy is -18.1 kcal/mol.

As for GTGCCCGGAAACGGGTGC (..((((....))))..), in data set [1], the Tm turned out to be 53.9 °C. Besides, the folding enthalpy in data set [2] is -21.9 kcal/mol.

With GGGACCGAAAGGTGCCC ((((((....))).))), the Tm in data set [1] was determined as 61 °C. In data set [2], the folding enthalpy was -17.7 kcal/mol.

Regarding GCGCAACGAAAGTTCCGC (((.(((....))).))), the Tm in data set [1] is 49.3 °C. In addition, in data set [2], the folding enthalpy was -30.5 kcal/mol.

With GTGTTTGCGAAAGCACAC (((..(((....)))))), the Tm in data set [1] is 45.9 °C. The folding enthalpy in data set [2] is -20.2 kcal/mol.

As to GATCCAAAGGTGGATC ((((((....)))))), in data set [1], the Tm amounted to 47 °C. In data set [2], the folding enthalpy was -26.1 kcal/mol.

For the sequence GTCTGGGGAAACCTAGAC ((((.((....)).)))), in data set [1], the Tm is 47.6 °C. Moreover, in data set [2], the folding enthalpy is -29.7 kcal/mol.

Take CGAGCGGAAACGCGCTCG ((((((....)))..))): the Tm in data set [1] is 68.5 °C. Moreover, the folding enthalpy in data set [2] is -26.4 kcal/mol.

Take GAGAGGCGAAAGCCGCTC (((.(((....))).))): the Tm in data set [1] was 66.1 °C. The folding enthalpy in data set [2] was -18.9 kcal/mol.

GGTTGCGAAAGCATAACC ((((((....)))..))): the Tm in data set [1] was determined as 45.9 °C. In addition, the folding enthalpy in data set [2] is -20.5 kcal/mol.

Consider GGGCGGGGAAACCCGTCC ((.((((....)))).)), for which the Tm in data set [1] is 65 °C. Further, the folding enthalpy in data set [2] was -37.3 kcal/mol.

Take GATCAAAGCATTGATC ((((((....)))))): the Tm in data set [1] was 43.7 °C. For the same sequence, the folding enthalpy in data set [2] was -36.8 kcal/mol.

In the case of GCTGGGCGAAAGCCATGC ((..(((....)))..)), in data set [1], the Tm was 55.1 °C. For the same sequence, the folding enthalpy in data set [2] was -19.2 kcal/mol.

With GTGAAACCGAAAGGTCAC (((..(((....)))))), the Tm in data set [1] stood at 42 °C. In addition, the folding enthalpy in data set [2] was -20.4 kcal/mol.

In the case of GATCTAGTGTAGATC ((((((...)))))), in data set [1], the Tm was 38.5 °C. For the same sequence, the folding enthalpy in data set [2] was -26.4 kcal/mol.

As to GGGCCTCGAAAGAGTCCC (((.(((....))).))), in data set [1], the Tm was 54.2 °C. Besides, in data set [2], the folding enthalpy was -40.7 kcal/mol.

In the case of GCGACGCGAAAGCCTGGC ((.(.((....)).).)), the Tm in data set [1] was found to be 28.1 °C. For the same sequence, the folding enthalpy in data set [2] was -5.89 kcal/mol.

For the sequence GCGGGGCGAAAGCCTGGC ((..(((....)))..)), in data set [1], the Tm worked out at 57.8 °C. The folding enthalpy in data set [2] was -19.2 kcal/mol.

In the case of GATCCAGGTTTGGATC ((((((....)))))), in data set [1], the Tm came to 51.7 °C. Also, the folding enthalpy in data set [2] is -42.5 kcal/mol.

For the sequence GTCCTGGGAAACTAGGGC (.(((.(....).))).), in data set [1], the Tm worked out at 40 °C. Besides, the folding enthalpy in data set [2] was -28.8 kcal/mol.

With GGGCTCGAAAGAGTCCCC ((((((....)))..))), in data set [1], the Tm was 60.3 °C. In addition, the folding enthalpy in data set [2] was -15.8 kcal/mol.

Turning to GACCTCGGAAACGAGACC (..((((....))))..), the Tm in data set [1] amounted to 26.1 °C. For the same sequence, the folding enthalpy in data set [2] was -11.8 kcal/mol.

For the sequence GGTCTGGGAAACCAGGCC ((.((((....)))).)), the Tm in data set [1] was 56.9 °C. Moreover, the folding enthalpy in data set [2] was -47.6 kcal/mol.

In the case of GGGCTTGGAAACAGGCTC (.((.((....)).)).), the Tm in data set [1] came to 38.3 °C. For the same sequence, the folding enthalpy in data set [2] was -24.4 kcal/mol.

Consider GTGCAGCCGAAAGGCCAC (((..(((....)))))), for which, in data set [1], the Tm was 49.1 °C. Moreover, the folding enthalpy in data set [2] was -12.7 kcal/mol.

Turning to CGAGCGGAAACGCCGTCG ((((((....)))..))), the Tm in data set [1] came out at 55 °C. For the same sequence, the folding enthalpy in data set [2] is -15.5 kcal/mol.

In the case of GTCCAAGCGAAAGCTGAC (((..(((....)))))), in data set [1], the Tm stood at 41.4 °C. The folding enthalpy in data set [2] was -14.4 kcal/mol.

For the sequence GCTGGCGGAAACGCTGGC ((..(((....)))..)), in data set [1], the Tm stood at 53.7 °C. Besides, the folding enthalpy in data set [2] was -32.7 kcal/mol.

With GCCTTGGGAAACCAAAGC ((.((((....)))).)), the Tm in data set [1] came out at 37.6 °C. Further, the folding enthalpy in data set [2] is -18 kcal/mol.

As for CAGATGAAAATCTG (((((....))))), in data set [1], the Tm amounted to 44.4 °C. Moreover, the folding enthalpy in data set [2] was -22.9 kcal/mol.

For the sequence CGTACGGAAACGTTAACG ((((((....)))..))), the Tm in data set [1] is 37.3 °C. Also, the folding enthalpy in data set [2] was -16.7 kcal/mol.

As to GCCAAACGAAAGTTGGC (((.(((....)))))), in data set [1], the Tm amounted to 56.8 °C. Also, the folding enthalpy in data set [2] is -34.5 kcal/mol.

Turning to TAGATGAAAATCTA (((((....))))), the Tm in data set [1] was 26.1 °C. The folding enthalpy in data set [2] was -10.1 kcal/mol.

As to GCATACGAAAGTACGTGC ((((((....)))..))), the Tm in data set [1] worked out at 34.4 °C. Besides, in data set [2], the folding enthalpy was -18.1 kcal/mol.

As for GATCACACTCGTGATC ((((((....)))))), the Tm in data set [1] is 57.4 °C. Also, the folding enthalpy in data set [2] was -40.6 kcal/mol.

Regarding GAACACGAAAGTGTTC ((((((....)))))), the Tm in data set [1] was determined as 69 °C. In data set [2], the folding enthalpy was -30.9 kcal/mol.

On to TGTTTGAAAAAACA (((((....))))), for which the Tm in data set [1] is 29.3 °C. The folding enthalpy in data set [2] was -8.4 kcal/mol.

As for GGTATGGGAAACCGTACC ((((.((....)).)))), the Tm in data set [1] worked out at 50.5 °C. Besides, the folding enthalpy in data set [2] is -38.5 kcal/mol.

In the case of GAACGCGAAAGCGCTTTC ((((((....)))..))), the Tm in data set [1] was found to be 29.7 °C. Moreover, the folding enthalpy in data set [2] is -8.13 kcal/mol.

With GCCAGACGAAAGTCCGGC (((.(((....))).))), the Tm in data set [1] was found to be 60.1 °C. In data set [2], the folding enthalpy is -27.6 kcal/mol.

Consider GCAGTCGGAAACGGTTGC (((..((....))..))), for which the Tm in data set [1] came out at 42.4 °C. For the same sequence, in data set [2], the folding enthalpy is -25.8 kcal/mol.

Take GACCACACGAAAGTGGTC (((..(((....)))))): the Tm in data set [1] worked out at 57 °C. In data set [2], the folding enthalpy is -30.9 kcal/mol.

As to GGTGTTGGAAACAACACC (((((((....))))))), the Tm in data set [1] was 66.5 °C. In addition, in data set [2], the folding enthalpy is -38.4 kcal/mol.

Turning to ACCTAGAAATAGGT (((((....))))), in data set [1], the Tm was found to be 36.8 °C. For the same sequence, the folding enthalpy in data set [2] is -11.8 kcal/mol.

Consider GGATGCGAAAGCACTTCC ((((((....)))..))), for which the Tm in data set [1] was 42.2 °C. Also, in data set [2], the folding enthalpy is -17.4 kcal/mol.

In the case of GAGCCAGGAAACTGGCCC (.(((((....))))).), in data set [1], the Tm was found to be 45.8 °C. Besides, the folding enthalpy in data set [2] was -11.3 kcal/mol.

Regarding GGCATACCGAAAGGTGCC (((..(((....)))))), the Tm in data set [1] turned out to be 53.3 °C. The folding enthalpy in data set [2] was -39.5 kcal/mol.

For the sequence GATCGTTGGACGATC ((((((...)))))), the Tm in data set [1] stood at 54.8 °C. The folding enthalpy in data set [2] was -35.1 kcal/mol.

Turning to GCTCAGGGAAACCTGGGC ((.((((....)))).)), the Tm in data set [1] was 54.4 °C. In addition, the folding enthalpy in data set [2] is -39.6 kcal/mol.

In the case of GAGTACCCGAAAGGGCTC (((..(((....)))))), the Tm in data set [1] came to 32.4 °C. Also, the folding enthalpy in data set [2] is -15.3 kcal/mol.
